We go through 1 compound from ChEMBL document CHEMBL3804820, “2-hydroxyisoquinoline-1,3(2H,4H)-diones (HIDs) as human immunodeficiency virus type 1 integrase inhibitors: Influence of the alkylcarboxamide substitution of position 4” (Eur J Med Chem, 2016).

Values after ≈ are worked out from the molar mass of the structure shown. Active and inactive are the calls of the source. No cut-off for these calls is given here.

The subject of data set [1] is HepG2. Briefly: Cytotoxicity against human HepG2 cells assessed as increase in intracellular free calcium level at 100 uM after 72 hrs by fluorescent image analysis relative to untreated control. In kind it is cell-based. The note with it: hepg2, 72 h. The gist of the method:
(§1)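 Contract in vitro cytotoxicity panel covering cell number, intracellular free calcium, nuclear size, membrane permeability and mitochondrial membrane potential. Compounds tested at 1.0, 30.0 and 100.0 µM; values are percentage change versus untreated control, and IC50 where derived.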

Data set [2] in a line: Aqueous solubility in PBS at pH 7.4. The format is physicochemical. In a few lines: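 Aqueous solubility measured in PBS, pH 7.4, in a standard contract assay.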
A short description of data set [3]: Apparent permeability coefficient in human Caco2 cells at pH 6.5/7.4 at 10 uM. In kind it is ADME, cell-based. The following applies: Caco-2, pH 6.5. In a few lines:
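A-to-B permeability measured in Caco-2 monolayers at pH 6.5/7.4, reported as Papp. Standard contract assay.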

The subject of data set [4] is MDCK-II. In words: Inhibition of human P-gp expressed in MDCK2-MDR1 cells assessed as reduction in calcien-AM efflux at 1 uM incubated for 20 mins by fluorimetry relative to control. The format is cell-based. In a few lines: (§2)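 P-gp efflux inhibition in MDR1-MDCKII cells with calcein AM substrate, tested up to 100.0 µM. Read as percentage inhibition of control.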

Data set [5] can be described thus: Cytotoxicity against human HepG2 cells assessed as reduction in cell number at 1 uM after 72 hrs by fluorescent image analysis relative to untreated control. The note with it: read-out: INH. The format is cell-based. The gist of the method:
as §1

Data set [6] deals with HepG2. Briefly: Cytotoxicity against human HepG2 cells assessed as increase in membrane permeability at 1 uM after 72 hrs by fluorescent image analysis relative to untreated control. In kind it is cell-based. The following applies: hepg2, 72 h.
Data set [7] has as its system Human immunodeficiency virus 1. In words: Selectivity ratio of EC50 for raltegravir resistant HIV1 harboring integrase N155H mutant infected in human MT4 cells to EC50 for wild type HIV1 3B infected in human MT4 cells. In kind it is functional. In a few lines: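 MT-4/MTT cytopathic-effect assay in human MT-4 lymphocytes. Cells were infected with 100–300 CCID50 of each virus stock in the presence of 5-fold serial drug dilutions. The HIV-1 IIIB wild-type stock was titrated on MT-4 cells. Viability was read spectrophotometrically as formazan from MTT reduction. EC50 is the concentration giving 50% protection against CPE for each strain. Fold-change is mutant-strain EC50 relative to wild-type EC50.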

Another data set deals with T1, CYP1A2 (Homo sapiens, UniProt P05177).
T1 sequence (P05177 whole entry): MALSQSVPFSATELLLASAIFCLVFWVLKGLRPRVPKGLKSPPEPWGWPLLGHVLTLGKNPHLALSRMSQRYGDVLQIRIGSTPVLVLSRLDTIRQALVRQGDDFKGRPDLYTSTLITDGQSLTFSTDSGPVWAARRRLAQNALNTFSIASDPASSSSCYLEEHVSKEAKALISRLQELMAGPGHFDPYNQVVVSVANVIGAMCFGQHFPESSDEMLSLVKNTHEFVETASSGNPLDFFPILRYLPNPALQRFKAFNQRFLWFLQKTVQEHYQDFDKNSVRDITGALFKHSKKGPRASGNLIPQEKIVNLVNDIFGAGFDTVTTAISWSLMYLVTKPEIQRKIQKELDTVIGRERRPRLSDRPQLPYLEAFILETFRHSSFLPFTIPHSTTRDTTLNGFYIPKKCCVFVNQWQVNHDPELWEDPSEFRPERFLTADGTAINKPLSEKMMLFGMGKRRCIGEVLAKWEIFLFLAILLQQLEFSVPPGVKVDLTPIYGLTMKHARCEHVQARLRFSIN
Briefly: Inhibition of human recombinant CYP1A2 using CEC as substrate at 10 uM incubated for 30 mins by fluorimetry relative to control. In kind it is ADME. The note with it: recombinant CYP1A2, probe CEC. In a few lines: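 Recombinant CYP isoforms, each with its fluorogenic substrate: CYP1A2 and CYP2C19 with CEC, CYP2C9 and CYP2D6 with MFC, CYP3A4 with BFC. Read as percentage inhibition of control, standard contract assays.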

The target of data set [8] is Human immunodeficiency virus type 1 integrase (Human immunodeficiency virus 1, UniProt Q7ZJM1). In words: Inhibition of HIV1 integrase 3'-processing activity using 5'-ACTGCTAGAGATTTTCCACACTGACTAAAAGGGTC-[biotin]3' as substrate incubated for 1 hr by ELISA. On the technique in general: ELISA stands for enzyme-linked immunosorbent assay.
Data set [9] has as its system MDCK-II. In words: Inhibition of human P-gp expressed in MDCK2-MDR1 cells assessed as reduction in calcien-AM efflux at 30 uM incubated for 20 mins by fluorimetry relative to control. In kind it is cell-based. In a few lines:
as §2

Data set [10] is described as follows: Therapeutic index, ratio of CC50 for human MT4 cells to EC50 for HIV1 3B infected in human MT4 cells. The format is cell-based. The note with it: read-out: Ratio CC50/EC50. In a few lines:
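Ratio of CC50 to EC50. Both were determined in parallel by MTT in MT-4 cells, with the EC50 measured against HIV-1 IIIB cytopathic effect.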

Another data set deals with hERG (KCNH2) (Homo sapiens, UniProt Q12809). Briefly: in vitro. The note with it: CHO-K1 cells expressing human ERG.
A short description of data set [11]: Cytotoxicity against human HepG2 cells assessed as reduction in mitochondrial membrane potential at 1 uM after 72 hrs by fluorescent image analysis relative to untreated control. The format is cell-based. The note with it: read-out: INH. The gist of the method: as §1
Data set [12] concerns MDCK-II. Briefly: Inhibition of human P-gp expressed in MDCK2-MDR1 cells assessed as reduction in calcien-AM efflux at 100 uM incubated for 20 mins by fluorimetry relative to control. In kind it is cell-based. In a few lines: as §2
The subject of data set [13] is HepG2. In words: Cytotoxicity against human HepG2 cells assessed as increase in intracellular free calcium level at 1 uM after 72 hrs by fluorescent image analysis relative to untreated control. The format is cell-based. The note with it: hepg2, 72 h. In a few lines: as §1
The test system of data set [14] is Human immunodeficiency virus 1. In words: Antiviral activity against HIV1 3B infected in human MT4 cells at 50 to 100 times antiviral EC50 added 1 to 25 hrs post infection assessed as time required for loss of inhibition of viral replication measured at 30 hrs post infection by p24 ELISA method. The format is functional.
The nature of data set [15]: Inhibition of recombinant HIV1 reverse transcriptase RNase H activity using calf thymus ssDNA-[3H]-RNA as template/primer incubated for 10 mins. Set-up: species or system Human immunodeficiency virus 1. The gist of the method:
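Recombinant HIV-1 RT (4.5 pmol) preincubated with compound 10 min at 37 °C. Then reacted 10 min at 37 °C with [3H]-RNA/calf thymus DNA hybrid (20,000 cpm) in 50 mM Tris-HCl pH 8.0, 10 mM DTT, 6 mM MgCl2, 80 mM KCl. Stopped with cold TCA/pyrophosphate; released radioactivity taken by subtraction from undigested control.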

Data set [16] has as its system Human immunodeficiency virus 1. Briefly: Selectivity ratio of EC50 for raltegravir resistant HIV1 harboring integrase G140S/Q148H double mutant infected in human MT4 cells to EC50 for wild type HIV1 3B infected in human MT4 cells. The format is functional. In a few lines: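 MT-4 cells were infected with 100–300 CCID₅₀ of virus stock (titrated in MT-4 cells) in the presence of 5-fold serial drug dilutions. EC₅₀ is the concentration giving 50% protection against virus-induced cytopathic effect, read by MTT reduction (MT-4/MTT assay). The value is the fold-change in EC₅₀ for each mutant strain relative to the wild-type HIV-1 strain.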

A short description of data set [17]: Cytotoxicity against human HepG2 cells assessed as reduction in nuclear size at 1 uM after 72 hrs by fluorescent image analysis relative to untreated control. The following applies: read-out: INH. The format is cell-based. In a few lines:
as §1

Data set [18] in a line: Cytotoxicity against human MT4 cells assessed as reduction in cell viability by MTT assay. In kind it is cell-based. The gist of the method: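 MT-4 cell viability was measured by MTT reduction, run in parallel with the antiviral assay using 5-fold serial compound dilutions. CC50 is the concentration reducing viability by 50%.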
On the technique in general: Tetrazolium assays rely on reduction of a dye to a coloured formazan, in cell work by metabolically active cells.

Sequence of hERG (KCNH2) (Q12809 whole entry): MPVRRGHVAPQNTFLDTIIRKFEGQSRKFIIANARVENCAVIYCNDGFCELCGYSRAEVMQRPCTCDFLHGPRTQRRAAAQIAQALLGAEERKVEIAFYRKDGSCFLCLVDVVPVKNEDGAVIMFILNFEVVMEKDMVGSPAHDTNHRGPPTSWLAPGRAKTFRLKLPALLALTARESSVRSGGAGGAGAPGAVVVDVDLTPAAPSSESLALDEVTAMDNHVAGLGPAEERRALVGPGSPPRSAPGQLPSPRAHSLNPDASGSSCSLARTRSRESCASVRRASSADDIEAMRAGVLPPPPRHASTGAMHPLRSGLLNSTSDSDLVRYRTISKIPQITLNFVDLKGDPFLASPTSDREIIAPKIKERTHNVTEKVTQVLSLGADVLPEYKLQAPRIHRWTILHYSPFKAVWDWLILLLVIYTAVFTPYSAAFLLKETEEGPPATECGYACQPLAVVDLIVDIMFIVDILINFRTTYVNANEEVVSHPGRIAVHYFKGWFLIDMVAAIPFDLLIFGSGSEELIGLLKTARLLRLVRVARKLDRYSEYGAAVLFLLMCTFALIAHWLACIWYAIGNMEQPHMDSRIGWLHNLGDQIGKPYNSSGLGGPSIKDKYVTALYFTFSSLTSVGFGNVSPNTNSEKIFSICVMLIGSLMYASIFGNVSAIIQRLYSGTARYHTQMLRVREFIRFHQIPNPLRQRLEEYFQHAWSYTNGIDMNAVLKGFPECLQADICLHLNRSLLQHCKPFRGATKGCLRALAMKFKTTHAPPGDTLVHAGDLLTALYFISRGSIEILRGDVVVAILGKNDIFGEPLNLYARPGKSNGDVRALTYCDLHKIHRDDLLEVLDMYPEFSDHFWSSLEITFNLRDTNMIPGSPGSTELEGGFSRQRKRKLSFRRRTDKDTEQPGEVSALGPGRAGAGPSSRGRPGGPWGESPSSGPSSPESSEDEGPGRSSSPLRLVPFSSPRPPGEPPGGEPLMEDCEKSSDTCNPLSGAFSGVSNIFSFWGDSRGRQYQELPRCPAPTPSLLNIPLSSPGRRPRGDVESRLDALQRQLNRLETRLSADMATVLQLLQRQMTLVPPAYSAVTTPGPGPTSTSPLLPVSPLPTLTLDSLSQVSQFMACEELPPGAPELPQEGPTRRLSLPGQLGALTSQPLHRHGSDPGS
Sequence of Human immunodeficiency virus type 1 integrase (Q7ZJM1 whole entry): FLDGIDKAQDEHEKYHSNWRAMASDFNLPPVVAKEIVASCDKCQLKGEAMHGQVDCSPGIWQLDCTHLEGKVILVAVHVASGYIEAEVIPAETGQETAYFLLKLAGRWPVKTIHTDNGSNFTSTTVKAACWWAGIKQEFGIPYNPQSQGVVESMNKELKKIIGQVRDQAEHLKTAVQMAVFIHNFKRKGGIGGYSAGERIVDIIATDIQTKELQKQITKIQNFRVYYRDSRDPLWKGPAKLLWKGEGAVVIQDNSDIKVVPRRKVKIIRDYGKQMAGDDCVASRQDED

Turning to `CCCCCCNC(=O)C1C(=O)N(O)C(=O)c2ccccc21` (stereo not given), the Activity is on record as 32.3% with HepG2 [1], 0.1% in the data set with HepG2 [6] and -1.5% in the data set with HepG2 [13]. In data set [2], the solubility was 160 µM (≈ 48.8 µg/mL). Also, the apparent permeability (Papp) at 10 µM in data set [3] worked out at 24.6 ×10⁻⁶ cm/s. For the same compound, the figures for the inhibition with MDCK-II [4], in the data set on MDCK-II [9] and with MDCK-II [12] were -5.5%, 2% and 5.3%, respectively. Also, the cytotoxicity at 72 h, 1 µM in [5] is -10%; in data set [11], 5.7%; in [17], -7%. The “Ratio EC50” value in data set [7] and in data set [16] was 1 in each case. Moreover, the inhibition at 0.5 h, 10 µM at CYP1A2 is 12.7%. The IC50 in [8] was 0.51 µM; in data set [15] it was 5.35 µM. In addition, in data set [10], the selectivity ratio came to 21.2. For the same compound, the inhibition at 5 min, 10 µM against hERG (KCNH2) was 19.4%. Besides, the result in data set [14] was Active. Further, in data set [18], the cytotoxic concentration (CC50) was found to be 57.7 µM.

As usually defined, the solubility is the dissolved amount per volume that the medium holds. Low values mean a poorly soluble substance, high ones a readily soluble substance. One may read the Papp as the rate of passage across a membrane or cell layer, normalised by area and donor concentration. Usually inhibition stands for the drop in the measured response relative to a control, in per cent. As usually defined, the IC50 is the midpoint of a concentration-inhibition curve. One may read the CC50 as the concentration at which the toxic effect on the cells reaches its halfway point.
